The values below come from publication PMC7172969 (Journal of Hepatology, 2016).

For one assay, the system named is HBV replication. Put plainly: HBV replication assay in HepG2.2.15.7 cells. The following applies: six days, ETV 1 μM, CsA and its derivatives 8 μM. It counts as cell-based, hepatitis B virus. The gist of the method: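 HepG2.2.15.7 cells support HBV replication but not entry. They were treated for six days with test compound (8 μM), entecavir 1 μM as positive control, or DMSO 0.16%. HBV DNA released into the culture supernatant was then quantified by real-time PCR.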

For the next assay, the target named is T1, NTCP (Homo sapiens, UniProt Q14973).
T1 sequence (Q14973 1-349): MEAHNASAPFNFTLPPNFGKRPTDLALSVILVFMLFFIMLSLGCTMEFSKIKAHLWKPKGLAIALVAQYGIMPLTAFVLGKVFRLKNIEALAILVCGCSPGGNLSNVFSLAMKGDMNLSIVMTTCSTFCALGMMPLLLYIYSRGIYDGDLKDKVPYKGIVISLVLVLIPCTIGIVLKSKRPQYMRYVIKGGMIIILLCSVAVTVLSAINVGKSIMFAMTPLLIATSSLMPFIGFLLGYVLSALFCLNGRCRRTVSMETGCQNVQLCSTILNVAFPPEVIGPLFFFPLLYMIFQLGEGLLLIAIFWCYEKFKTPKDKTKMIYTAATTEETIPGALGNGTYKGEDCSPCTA
The experiment in a line: NTCP transporter assay. It counts as cell-based. The following applies: HepG2-hNTCP-C4 cells, sulfobromophthalein 40 and 100 μM.

The next assay concerns HBV (genotype D). The experiment in a line: HBV infection assay in HepG2-hNTCP-C4 cells. It counts as cell-based, hepatitis B virus. To be noted: same concentration conditions (40 and 100 μM). Summed up:
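HepG2-hNTCP-C4 cells were inoculated with genotype D HBV from Hep38.7-Tet culture supernatant at 6000 GEq/cell in 4% PEG8000. Test compound (8 μM), preS1 peptide (100 nM) or DMSO 0.16% was present for 16 h. Cells were washed and cultured 12 more days without compound. On day 13, supernatant HBs was measured by ELISA and intracellular HBc by immunofluorescence with image quantification. MTT viability was run in parallel.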

Molecules are shown by their SMILES.

With `C=C1[C@H](CO)[C@@H](O)C[C@@H]1n1cnc2c(=O)[nH]c(N)nc21` [entecavir], in the assay on HBV replication, the “HBV DNA released into the culture supernatant” value is reported as “significantly reduced”. Consider `O=C1OC(c2ccc(O)c(S(=O)(=O)O)c2)(c2ccc(O)c(S(=O)(=O)O)c2)c2c(Br)c(Br)c(Br)c(Br)c21` [sulfobromophthalein, Sulfobromophthalein], for which the “bile acid uptake in sodium-containing condition” value at NTCP is “impaired the bile acid uptake”. In the assay with HBV (genotype D), the HBV infection entry was “did not inhibit HBV infection”.
